Env fusion inh: HIV envelope-mediated fusion inhibition | 1.1% of 360,000 active | inhibition, % at 12.3 µM | HeLa-JRFL Env/CEM21 cell fusion, luciferase | AID 651610;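 active means mean replicate inhibition score of at least 50 and every replicate individually at or above 50; inconclusive means only one of the two criteria met; inactive means mean below 50 and not all replicates reaching 50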;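 further: 0% = plate neutral controls and 100% = maraviroc near 300 nM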
miR122 inh: miR-122 inhibition in Huh7 cells | Huh7 miR-122 Renilla luciferase sensor, 48 h; neutral wells = 0, positive control = 100 | AID 602342 | 0.3% of 340,000 active | activation (reporter increase), % at 12.5 µM;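 active means mean replicate activation score at least 90 and every replicate individually at or above 90; inconclusive means only one of the two criteria met; inactive means neither criterion met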;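 further: higher luciferase means less miR-122 activity so hits act as miR-122 inhibitors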
F508del corr: CFTR F508del correction in bronchial cells; 0.36% of 350,000 active; CFBE cells, YFP halide quenching; stimulated with forskolin plus potentiator P3; % fluorescence drop versus neutral controls; activity (quench increase), % at 7.58 µM; AID 720511;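 active means mean added fluorescence quench of at least 8% versus neutral control, with both replicates also reaching 8%; inconclusive means only one of the mean or replicate conditions met; inactive means mean below 8% and not both replicates reaching 8%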;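 further: cells transiently co-express mutant CFTR-F508del with the halide-sensitive YFP; corrector assay measuring rescue of mutant channel to the surface after 24 h compound exposure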
INS-1E GSIS act: GLuc luminescence reporter in INS-1E cells, primary screen for activators of glucose-dependent secretion of insulin | INS-1E GLuc reporter insulin secretion, 2-3 h | activation, % at 16.6 µM | 0.61% of 370,000 active | AID 743287;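 active means lowest replicate activation of at least 40%, so every replicate reaches that level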;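 further: 0% = median of neutral control wells and 100% = median of IBMX positive control wells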
rRNA inh HTS: selective bacterial rRNA inhibition in E. coli. E. coli WT GFP vs humanized-ribosome RFP mutants, fluorescence, 24 h; hits give low values; DMSO median 0, no signal -100. GFP signal change (wild-type ribosome), % (test concentration not listed). 1.6% of 350,000 active. AID 720706;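 active means significant combined selectivity score with lowered wild-type GFP, culture density cut under 30%, mutant RFP and density less affected; inactive means any of these conditions unmet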
Cneo AK release: causes C. neoformans cell lysis; adenylate kinase release luminescence, 4 h; normalised: neutral wells 0, clomiphene wells 100; lysis activity, % at 15 µM; 0.2% of 360,000 active; AID 651654;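 active means mean lysis activity across replicates of at least 80%, whatever share of replicates individually reach that level; inactive means mean lysis activity below 80%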
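Test system: log-phase Cryptococcus neoformans yeast cells; Quantity: yeast cell density of 5 × 10^6 cells/mL; Buffer or medium: YPD; Doses: single compound concentration per well; Timing: 4 h at 37 °C static, read 1 h later; Measured by: AK luminescence; Read-out basis: lysis from increased AK signal; Control set: Clomiphene as positive control.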
AID977621: growth inhibition of wild-type GFP E. coli, dose response, H69 mutant RFP, cherry-pick | shares compounds with rRNA inh HTS | E. coli wild-type GFP strain growth, fluorescence, 24 h | activity change, negative = inhibition at 50 µM | 1,900 tested, under 10 active | AID 977621;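 active means Wild-type ribosome reporter drop at least double the humanized mutant ribosome reporter drop, growth loss under a set limit; inconclusive means no clear call, values can overlap the other calls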;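 further: wild-type GFP and H69 mutant RFP strains grown together 50/50 in each well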
AID977628: growth of wild-type and h24-humanized E. coli strains – h24 mutant RFP vs wild-type GFP, cherry-pick, dose response | shares compounds with rRNA inh HTS | E. coli WT GFP strain growth, fluorescence, 24 h | activity change, negative = inhibition at 50 µM | 1,900 tested, under 10 active;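 active means compound lowering the normal-ribosome reporter at least twice as much as the humanized-ribosome reporter, growth loss under a set limit; inconclusive means no clear call, values can overlap the other calls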;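 further: wild-type GFP and h24 humanized RFP strains co-cultured 1 to 1 per well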
Numbers without * were called inactive; ? = inconclusive; / = no result given; ! = repeats disagree; [ ] = another dose, or the depositor's remark. A selection: hits, their analogues and other compounds. The true share with any hit is near 3.1%.

SMILES	Env fusion inh	miR122 inh	F508del corr	INS-1E GSIS act	rRNA inh HTS	Cneo AK release	AID977621	AID977628
O=C(C(=O)N1CCC(CNS(=O)(=O)c2ccc(F)cc2)CC1)c1cc2ccccc2o1	-19.5	/	-1.8	/	-8.9	/	/	/
Cc1ccc(-c2noc(-c3ccccc3C(=O)NCc3ccco3)n2)cc1	4.7	/	-1.1	-38.1	6.1	/	/	/
O=C(Nc1c(S(=O)(=O)c2ccc(Cl)cc2)csc1Br)c1ccccc1Cl	25.0	3.7	1.2	-5.6	-25.8*	0.0	-0.527	?
CCCCc1cc2c(cc1NC(=O)CN1CCCCC1)OCCO2	6.4	1.9	-3.5	-12.6	-18.4*	0.0	/	-10.2
O=C(c1cc(C(=O)N2CCOCC2)c2nc3ccccc3n2c1)c1cc(Cl)cc(Cl)c1O	10.8	-0.7	1.7	7.4	-18.5*	/	/	?
Cc1noc(C)c1S(=O)(=O)Nc1ccc2c(c1)CC(=O)N([C@H](C)CO)C[C@H](C)[C@@H](CN(C)CC1CCCCC1)O2	7.4[16.7 µM]	-4.9[16.7 µM]	0.1	-19.3	-0.8	2.2	/	/
COC(=O)c1ccc(OCC(=O)c2ccccc2OC)cc1	-102.0	2.6	/	14.6	-23.4*	-0.9	3.19	-7.02
COc1ccc(NS(=O)(=O)c2cccc3ccccc23)cc1	1.8	/	2.2	/	-38.7*	-0.4	-22.4	/
O=C(NCCc1ccccc1)[C@H]1[C@H](CO)[C@H]2Cn3c(cccc3=O)[C@@H]1N2C(=O)C1CCCC1	/	-4.7[16.7 µM]	1.5	10.0	-3.1	-4.4	/	/
COc1ccc(CNC(=O)N(C)C[C@@H]2OCc3ccccc3-c3c(n(C)c4ccccc34)C(=O)N([C@H](C)CO)C[C@H]2C)cc1	6.7[16.7 µM]	/	4.2	3.4	0.6	-2.7	/	/
O=C(N[C@@H]1CC[C@H](CC(=O)N2CCOCC2)O[C@@H]1CO)c1cccc(F)c1	-11.6[16.7 µM]	/	-3.0	15.4	0.0	-4.9	/	/
C[C@@H]1C(=O)NCCC=CC[C@H](C)Oc2ccccc2C(=O)N1C (mixture of isomers)	/	/	/	8.9	4.5	/	/	/
Cc1onc(-c2c(Cl)cccc2Cl)c1C(=O)Nc1ccc(Cl)cn1	11.4	/	-2.7	-24.3	-20.5*	/	-0.98	-2.96
COc1ccc(-c2nc(CN3CCN(Cc4cccc(F)c4)CC3)c(C)o2)cc1	21.1	/	1.2	-22.1	-10.6	1.1	/	/
CC(=O)c1ccc(NC(=O)c2ccc([N+](=O)[O-])o2)cc1	-70.7	-1.1	5.9	6.5	-15.0*	-2.2	/	-6.02
O=S(=O)(c1ccccc1)c1nc(-c2ccco2)oc1NCCN1CCOCC1	/	1.2	0.4	-0.6	7.2	-2.8	/	/
CCOC(=O)N1CCN(C(=O)C[C@H]2C[C@@]3(C(=O)OC)C(=C[C@H](C(C)(C)C)O[C@@H]3C)N(Cc3ccccc3)C2=O)CC1	20.1	/	2.0	/	-0.2	/	/	/
O=S(=O)(Nc1cccc(-c2ccc(N3CCCCCC3)nn2)c1)c1cccc(F)c1	-13.4	32.2	0.1	10.6	-7.8	-3.8	/	/
CCn1c(SCC(=O)Nc2ccc(OC)cc2)nc2nc3c(cc2c1=O)CCCC3	7.1	1.4	1.4	/	-27.9*	6.6	0.299	?
C[C@H](CO)N1C[C@H](C)[C@@H](CN(C)Cc2ccc3c(c2)OCO3)OCc2ccccc2-c2c(n(C)c3ccccc23)C1=O	/	/	/	-29.0	-37.0	/	/	/
CC(=O)c1c(O)c(C)c(-c2ccccc2)n(-c2ccccc2)c1=O	/	-6.4	/	/	/	-1.6	/	/
COc1cccc(-c2ccc([C@@H]3[C@H](CO)N4CCCCN(S(=O)(=O)c5cccs5)C[C@@H]34)cc2)c1	/	-3.7[16.7 µM]	3.4	-21.5	-45.7*	7.0	/	?
CC(C)(C)C1CCC(C(=O)OCC(=O)N2CCN(C(=O)c3ccco3)CC2)CC1 (centres undefined)	13.6	0.9	-1.9	-29.7	-21.8*	-0.8	-5.04	-5.56
O=C(NCCC1=CCCCC1)c1ccc(Cl)c(S(=O)(=O)Nc2ccccc2)c1	/	/	4.2	-8.6	-20.5*	8.3	-12.8	/
Cc1cccc(CN2C(=O)c3ccccc3Sc3ccc(C(=O)NCCN4CCOCC4)cc32)c1	0.5	-5.2	1.3	-13.0	-47.4*	/	-21.6	/
SMILES	Env fusion inh	miR122 inh	F508del corr	INS-1E GSIS act	rRNA inh HTS	Cneo AK release	AID977621	AID977628
O=C(CNC(=O)c1ccco1)N/N=C/c1ccc(O)c([N+](=O)[O-])c1	-1.8	-12.3	/	-2.3	2.3	0.1	/	/
C[C@@H]1CCCCO[C@@H](CN(C)C(=O)c2ccccc2)[C@@H](C)CN([C@@H](C)CO)C(=O)c2cc(NS(C)(=O)=O)ccc2O1	1.7[16.7 µM]	12.2[16.7 µM]	1.3	15.2	-0.1	0.5	/	/
Cc1cccc(-c2ccc([C@H]3[C@H]4CN(S(=O)(=O)c5ccccc5C)CCCCN4[C@H]3CO)cc2)c1	/	6.0[16.7 µM]	-2.2	10.5	2.8	-0.5	-2.8	?
Cc1ccc(-n2nc(C)c3c(C)c(CCC(=O)O)c(C)nc32)cc1C	5.5	3.6	1.5	1.2	-26.0*	-0.1	-15.2	/
CCCCN(C=O)c1c(CC)nc2ccc(C(=O)N(CC)CCN(C)C)cn12	-9.6	-1.5	0.2	11.1	5.9	-0.1	/	/
COc1ccc(OC)c(NC(=O)COc2ccc(S(=O)(=O)NC(C)C)cc2)c1	/	-3.9	/	10.8	-22.6*	0.7	-11.3	-11.6
Cc1cccc(NC(=O)c2sc3nc(-c4ccccc4)cn3c2C)n1	/	-14.4	0.4	11.0	-18.2*	1.3	-12.5	/
CCc1nc2ccccc2c(C(=O)OCC(=O)NC(=O)c2cccn2C)c1C	12.2	-3.3	-2.3	34.4	-24.5*	0.0	?	-4.09
Cc1cc2nc(-c3ccc4c(c3)CCC4)ccn2n1	9.3	/	-2.6	1.7	-30.6*	/	/	?
Fc1cccc(Cc2noc(CN3CCCCC3CCc3ccccn3)n2)c1 (centres undefined)	-4.8	0.0	-0.4	-14.1	-25.2*	3.0	/	-13.9
C[C@@H]1CN([C@H](C)CO)C(=O)Cc2cc(NC(=O)CCC(F)(F)F)ccc2O[C@H]1CN(C)S(=O)(=O)c1ccc(F)cc1	-20.5[16.7 µM]	-4.1[16.7 µM]	-0.4	-4.5	1.1	3.9	/	/
CC[C@]12c3[nH]c4ccc(OC)cc4c3CCN1C(=O)C(CC(=O)NCCCN(C)C)C[C@@H]2C(=O)N1CCN(C(=O)C2CC2)CC1 (some centres undefined)	10.8	/	3.2	-3.2	3.2	0.7	/	/
Cc1ccccc1S(=O)(=O)c1cc2ccccc2nc1N	30.0	-4.0	-0.4	-1.3	-30.1*	0.5	1.04	/

Screening data (PubChem BioAssay)
